In ChEMBL document CHEMBL1770131, “Radiosynthesis and preliminary evaluation of 4-[18F]fluoro-N-[4-[6-(isopropylamino)pyrimidin-4-yl]-1,3-thiazol-2-yl]-N-methylbenzamide as a new positron emission tomography ligand for metabotropic glutamate receptor subtype 1” (Bioorg Med Chem Lett, 2011) one finds Drug uptake and logD data, which are given here for 1 compound.

Series [1] has as its system Cerebral cortex. Nature of the series: Biodistribution in Sprague-Dawley rat cerebral cortex at 5 MBq, iv after 30 mins by autoradiography. In kind it is ADME, organism-based. Conditions: in vivo, 0.5 h. Put shortly:
(§1)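 Male Sprague–Dawley rats given about 5 MBq radioligand in saline by tail vein, with or without co-injected JNJ16259685 at 1 mg/kg. Killed by cervical dislocation 30 min after injection. Brains frozen on dry ice, cut into 20 µm sagittal sections, and imaged by autoradiography as for the in vitro sections.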

Series [2] can be described thus: Octanol-water distribution coefficient, Log D of the compound in at pH 7.4 by shaking method. In kind it is physicochemical. Put shortly:
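Radioligand partitioned between n-octanol and PBS at pH 7.4 by shaking. Vortexed 3 min at room temperature, centrifuged 3500 rpm for 5 min. 1 mL of each phase weighed and counted. Organic layer re-partitioned until Log D values were consistent. Log D = Log[cpm/g octanol / cpm/g PBS]. Done in triplicate.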

The test system of series [3] is Cerebral cortex. Description: Biodistribution in Sprague-Dawley rat cerebral cortex at 5 MBq, iv after 30 mins by autoradiography in presence of 1 mg/kg of mGluR1 antagonist JNJ16259685. In kind it is organism-based. Also noted: dose 1 mg/kg, route intravenous. Conditions: in vivo, 0.5 h. Put shortly:
as §1

For series [4], the system named is Cerebellum. Nature of the series: Biodistribution in Sprague-Dawley rat cerebellum at 5 MBq, iv after 30 mins by autoradiography. Format: ADME, organism-based. Conditions: in vivo, 0.5 h. Put shortly:
as §1

Series [5] deals with Rattus norvegicus. Nature of the series: Biodistribution in Sprague-Dawley rat pons-medulla at 5 MBq, iv after 30 mins by autoradiography. Conditions: in vivo, 0.5 h. In kind it is ADME, organism-based. Put shortly: as §1
Series [6] deals with Hippocampus. Nature of the series: Biodistribution in Sprague-Dawley rat hippocampus at 5 MBq, iv after 30 mins by autoradiography. Format: ADME, organism-based. Particulars: in vivo, 0.5 h. Put shortly: as §1
In series [7] the test system is Thalamus. Description: Biodistribution in Sprague-Dawley rat thalamus at 5 MBq, iv after 30 mins by autoradiography. In kind it is ADME, organism-based. Particulars: in vivo, 0.5 h. Put shortly:
as §1

Series [8] has as its system Cerebellum. Nature of the series: Biodistribution in Sprague-Dawley rat cerebellum at 5 MBq, iv after 30 mins by autoradiography in presence of 1 mg/kg of mGluR1 antagonist JNJ16259685. Format: organism-based. Further details: dose 1 mg/kg, route intravenous. Conditions: in vivo, 0.5 h. Put shortly:
as §1

The subject of series [9] is Rattus norvegicus. Nature of the series: Biodistribution in Sprague-Dawley rat pons-medulla at 5 MBq, iv after 30 mins by autoradiography in presence of 1 mg/kg of mGluR1 antagonist JNJ16259685. Format: organism-based. Also noted: dose 1 mg/kg, route intravenous. Conditions: in vivo, 0.5 h. Put shortly:
as §1

The subject of series [10] is Thalamus. Nature of the series: Biodistribution in Sprague-Dawley rat thalamus at 5 MBq, iv after 30 mins by autoradiography in presence of 1 mg/kg of mGluR1 antagonist JNJ16259685. Particulars: in vivo, 0.5 h. In kind it is organism-based. Also noted: dose 1 mg/kg, route intravenous. Put shortly: as §1
For series [11], the system named is Hippocampus. Description: Biodistribution in Sprague-Dawley rat hippocampus at 5 MBq, iv after 30 mins by autoradiography in presence of 1 mg/kg of mGluR1 antagonist JNJ16259685. In kind it is organism-based. Further details: dose 1 mg/kg, route intravenous. Conditions: in vivo, 0.5 h. Put shortly:
as §1

In series [12] the test system is Striatum. Description: Biodistribution in Sprague-Dawley rat striatum at 5 MBq, iv after 30 mins by autoradiography. In kind it is ADME, organism-based. Particulars: in vivo, 0.5 h. Put shortly:
as §1

The subject of series [13] is Striatum. Description: Biodistribution in Sprague-Dawley rat striatum at 5 MBq, iv after 30 mins by autoradiography in presence of 1 mg/kg of mGluR1 antagonist JNJ16259685. In kind it is organism-based. Further details: dose 1 mg/kg, route intravenous. Conditions: in vivo, 0.5 h. Put shortly: as §1

As for `CC(C)Nc1cc(-c2csc(N(C)C(=O)c3ccc([18F])cc3)n2)ncn1`, the Drug uptake turned out to be 342.2 PSL/mm2 in the series with Cerebral cortex [1]; 49.6 PSL/mm2 with Cerebral cortex [3]; 635.9 PSL/mm2 in the series with Cerebellum [4]; 69.3 PSL/mm2 in the series on Rattus norvegicus [5]; 428.1 PSL/mm2 with Hippocampus [6]; 672.6 PSL/mm2 in the series with Thalamus [7]. Further, the Drug uptake in the series on Cerebellum [8] came out at 76.6 PSL/mm2; in the series with Rattus norvegicus [9], 58.8 PSL/mm2; with Thalamus [10], 63.1 PSL/mm2; in the series on Hippocampus [11] it was 58.3 PSL/mm2; in the series on Striatum [12], 478.5 PSL/mm2; with Striatum [13] it was 54.1 PSL/mm2. This compound also came in with a log distribution coefficient (logD) in series [2] of 1.46.

Usually logD stands for the decadic logarithm of the distribution of all forms, ionised or not, between an organic phase and buffer at a given pH. High values mean a more lipophilic compound, low ones a more hydrophilic compound.
